These results are taken from ChEMBL document CHEMBL1128171, “A series of N4-imidoethyl derivatives of 1-(2,3-dihydro-1,4-benzodioxin-5-yl)piperazine as 5-HT1A receptor ligands: synthesis and structure-affinity relationships” (J Med Chem, 1995).

In series [1] the target is T1, 5-hydroxytryptamine receptor 1A (Rattus norvegicus, UniProt P19327).
T1 sequence (P19327 whole entry): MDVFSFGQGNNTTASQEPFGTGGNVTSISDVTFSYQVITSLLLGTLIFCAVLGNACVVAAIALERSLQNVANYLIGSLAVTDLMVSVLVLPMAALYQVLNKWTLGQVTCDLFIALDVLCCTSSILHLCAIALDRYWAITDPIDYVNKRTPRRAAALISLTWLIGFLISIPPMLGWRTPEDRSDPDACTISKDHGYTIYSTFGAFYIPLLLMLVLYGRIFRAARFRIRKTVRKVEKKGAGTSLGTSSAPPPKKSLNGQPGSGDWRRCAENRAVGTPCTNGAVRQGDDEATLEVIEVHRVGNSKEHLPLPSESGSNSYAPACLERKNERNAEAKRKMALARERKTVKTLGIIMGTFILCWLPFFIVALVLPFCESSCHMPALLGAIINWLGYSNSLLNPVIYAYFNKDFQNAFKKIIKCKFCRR
Put plainly: Inhibition of [3H]2-(di-N-propylamino)-8-hydroxytetralin binding to 5-HT1A receptor of rat frontal cortex homogenates. It counts as tissue-based. An outline of the steps: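 Rat frontal cortex homogenates incubated with [3H]-8-OH-DPAT at 37 °C, pH 7.7. Four to six drug concentrations, each in triplicate; three to six assays per value. IC50 for displacement of specific binding converted to Ki by Cheng–Prusoff using radioligand concentration and Kd. Reported as pKi.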

A short description of series [2]: Ionisation constant of the compound. Format: ADME. An outline of the steps:
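Potentiometric titration at 37 °C (±1 °C) under nitrogen, using a glass pH electrode calibrated at pH 4, 7 and 9. 30 mg substance in 40 mL 0.1 M KCl in carbonate-free water, 0.002-0.005 M. Titrant 0.05 M NaOH added in 0.05 mL steps. pKa calculated from 5-15 curve points (pre-precipitation only) and averaged.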

The Ki is a dissociation constant, usually derived from enzyme kinetics or from competition with a known ligand. High values mean weaker binding, low ones tighter binding. The pKa is the negative logarithm of the acid dissociation constant. Low values mean a group that gives up its proton readily, high ones a group that holds its proton tightly. For `O=C1CCCC(=O)N1CCN1CCN(c2cccc3c2OCCO3)CC1`, in series [1], affinity was put at a Ki of 347 nM. This molecule had a pKa in series [2] of 6.4.
For the molecule `CC1(C)CC(=O)N(CCN2CCN(c3cccc4c3OCCO4)CC2)C(=O)C1`, the affinity in series [1] corresponds to a Ki of 4.68 nM. In series [2], the pKa was determined as 6.42.
The matching figures for `Cc1ccc2c(c1)C(=O)N(CCN1CCN(c3cccc4c3OCCO4)CC1)C2=O`: 4.79 nM and 6.1.
As to `CC1CC(=O)N(CCN2CCN(c3cccc4c3OCCO4)CC2)C1=O` (configuration not stated), the Ki in series [1] is 151 nM. Further, the pKa in series [2] stood at 6.16.
In the case of `O=C1C=CC(=O)N1CCN1CCN(c2cccc3c2OCCO3)CC1`, the Ki in series [1] is 977 nM. The same molecule displayed a pKa in series [2] of 5.9.
Consider `O=C1C2CCCCC2C(=O)N1CCN1CCN(c2cccc3c2OCCO3)CC1` (configuration not stated), for which, in series [2], the pKa was found to be 6.07.
In series [1], `CC1=CC(=O)N(CCN2CCN(c3cccc4c3OCCO4)CC2)C1=O` showed a Ki of 63.1 nM. In addition, the pKa in series [2] turned out to be 6.3.
`O=C1CCC(=O)N1CCN1CCN(c2cccc3c2OCCO3)CC1` showed a Ki in series [1] of 110 nM. The molecule further registered a pKa in series [2] of 6.16.
In turn, `O=C1C2CC=CCC2C(=O)N1CCN1CCN(c2cccc3c2OCCO3)CC1` (configuration not stated) had a Ki in series [1] of 10 nM. In series [2], this molecule registered a pKa of 6.05.
In the case of `O=C1C2=C(CCCC2)C(=O)N1CCN1CCN(c2cccc3c2OCCO3)CC1`, in series [1], the Ki was 6.46 nM. In series [2], this molecule registered a pKa of 6.3.
Turning to `O=C1CC2(CCCC2)CC(=O)N1CCN1CCN(c2cccc3c2OCCO3)CC1`, the affinity in series [1], expressed as Ki, was 0.708 nM. The molecule further gave a pKa in series [2] of 6.51.
Take `O=C1c2ccccc2C(=O)N1CCN1CCN(c2cccc3c2OCCO3)CC1`: the Ki in series [1] was 32.4 nM.
